Experimental data: ChEMBL document CHEMBL1145035, “Design of selective peptidomimetic agonists for the human orphan receptor BRS-3” (J Med Chem, 2003)
Calls of active or inactive are those of the source. The calls are words filed in the database; no cut-off is given here. Square brackets hold non-standard residues; d marks the D form. Peptide text beside a SMILES is read from it. * marks the point of attachment. NHPhenethyl = c1ccc(CCN*)cc1; Nle = CCCC[C@H](N)C(=O)O; PhAc = O=C(Cc1ccccc1)*; βAla = NCCC(=O)O

Assays:
[1] = Emax
[2] = biological target: T1, Bombesin receptor subtype-3 (Homo sapiens, UniProt P32247); assay: Effective concentration required against human bombesin receptor 3 (BRS-3) in CHO cells by using FLIPR assay.; format: functional, cell-based
T1 sequence (P32247 whole entry): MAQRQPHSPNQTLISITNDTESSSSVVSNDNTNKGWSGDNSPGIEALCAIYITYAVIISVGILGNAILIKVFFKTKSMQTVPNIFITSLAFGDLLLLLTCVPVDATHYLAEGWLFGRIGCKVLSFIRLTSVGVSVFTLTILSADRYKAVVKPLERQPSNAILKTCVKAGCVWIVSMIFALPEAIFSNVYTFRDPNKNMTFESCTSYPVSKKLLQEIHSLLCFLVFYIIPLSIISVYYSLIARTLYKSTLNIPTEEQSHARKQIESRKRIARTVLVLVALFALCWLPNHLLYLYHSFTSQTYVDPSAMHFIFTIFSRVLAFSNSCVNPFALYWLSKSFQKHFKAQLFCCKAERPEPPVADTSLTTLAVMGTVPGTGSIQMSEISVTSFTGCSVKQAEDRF

Neuromedin-B receptor [3] = biological target: T2, Neuromedin-B receptor (Homo sapiens, UniProt P28336); assay: Effective concentration required against nueromedin B receptor (NMB-R) in CHO cells by using FLIPR assay.; format: functional, cell-based
Procedure, shortened: (§1)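 Intracellular Ca2+ mobilization was read by FLIPR in CHO cells transfected with the human receptor. NMB was the reference for NMB-R and GRP for GRP-R. EC50 values (±SEM) come from independent concentration–response curves, 4 to 30 per compound depending on the series.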
Target sequence in this assay (P28336 whole entry, looked up): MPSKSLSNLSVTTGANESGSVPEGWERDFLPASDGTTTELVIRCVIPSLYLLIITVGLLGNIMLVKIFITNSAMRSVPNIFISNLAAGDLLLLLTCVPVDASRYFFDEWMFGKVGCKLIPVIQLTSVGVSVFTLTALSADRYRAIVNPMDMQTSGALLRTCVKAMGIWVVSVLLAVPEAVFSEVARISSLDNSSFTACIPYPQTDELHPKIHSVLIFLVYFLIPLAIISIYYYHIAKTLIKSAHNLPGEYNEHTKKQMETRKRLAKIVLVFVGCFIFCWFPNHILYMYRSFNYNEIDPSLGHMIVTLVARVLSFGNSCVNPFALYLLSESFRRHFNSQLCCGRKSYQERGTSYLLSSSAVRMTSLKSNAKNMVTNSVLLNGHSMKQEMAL

[4] = biological target: T3, Gastrin-releasing peptide receptor (Homo sapiens, UniProt P30550); assay: Effective concentration required against gastrin releasing peptide receptor (GRP-R) in CHO cells by using FLIPR assay.; format: functional, cell-based; procedure, shortened: as §1
Target sequence in this assay (P30550 whole entry, looked up): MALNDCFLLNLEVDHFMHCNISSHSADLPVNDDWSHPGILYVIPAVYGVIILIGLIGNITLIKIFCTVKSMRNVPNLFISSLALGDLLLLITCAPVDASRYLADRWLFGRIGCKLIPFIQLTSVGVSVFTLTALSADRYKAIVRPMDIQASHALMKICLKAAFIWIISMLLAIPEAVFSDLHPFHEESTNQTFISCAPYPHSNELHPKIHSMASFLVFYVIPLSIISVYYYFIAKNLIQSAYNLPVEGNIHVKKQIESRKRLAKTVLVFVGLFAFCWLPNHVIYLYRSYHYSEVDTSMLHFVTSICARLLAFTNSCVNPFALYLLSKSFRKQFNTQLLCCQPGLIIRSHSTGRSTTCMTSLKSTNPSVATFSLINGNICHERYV

Neuromedin-B receptor [5] = biological target: T2, Neuromedin-B receptor; assay: (§2) Effective concentration required against nueromedin B receptor (NMB-R) in CHO cells by using FLIPR assay; format: functional, cell-based; procedure, shortened: as §1
Target sequence in this assay (P28336 whole entry): as the sequence (P28336 whole entry, looked up) above

[6] = biological target: T3, Gastrin-releasing peptide receptor; assay: Effective concentration required against gastrin releasing peptide receptor (GRP-R) in CHO cells by using FLIPR assay; format: functional, cell-based
Target sequence in this assay (P30550 whole entry): as the sequence (P30550 whole entry, looked up) above

Neuromedin-B receptor [7] = biological target: T2, Neuromedin-B receptor; assay: as §2; format: functional, cell-based; remark: listed apart in the source
Target sequence in this assay (P28336 whole entry): as the sequence (P28336 whole entry, looked up) above

Row | SMILES | Emax [1] | EC50 [2] [nM] | NA (Neuromedin-B receptor [3]) | NA [4] | EC50 (Neuromedin-B receptor [5]) [µM] | EC50 [6] [µM] | EC50 (Neuromedin-B receptor [7]) [nM]
1 | C[C@H](NCc1ccc(Cl)cc1)C(=O)N[C@@H](Cc1c[nH]c2ccccc12)C(=O)NCCc1ccccc1 | 83 | 4 | inactive | inactive | – | – | –
2 | O=C(Cc1cccnc1)NNC(=O)NC(Cc1c[nH]c2ccccc12)C(=O)NCCc1ccccc1 (centres undefined) | 102 | 1.4 | inactive | inactive | – | – | –
3 | C[C@H](NCc1ccccc1)C(=O)N[C@@H](Cc1c[nH]c2ccccc12)C(=O)NCCc1ccccc1 | 86 | 46 | inactive | inactive | – | – | –
4 | O=C(CNCc1ccccc1)NC(Cc1c[nH]c2ccccc12)C(=O)NCCc1ccccc1 (centres undefined) | 87 | – | inactive | inactive | – | – | –
5 | O=C(Cc1cc2ccccc2[nH]1)NNC(=O)NC(Cc1c[nH]c2ccccc12)C(=O)NCCc1ccccc1 (centres undefined) | 84 | – | inactive | inactive | – | – | –
6 | NC(=O)CC[C@H](NC(=O)Cc1ccc(Cl)cc1)C(=O)N[C@@H](Cc1c[nH]c2ccccc12)C(=O)NCCc1ccccc1 | 62 | 1400 | – | – | 18.5 | 12.2 | –
7 | C[C@H](NC(=O)Cc1ccccc1)C(=O)N[C@@H](Cc1c[nH]c2ccccc12)C(=O)NCCc1ccccc1 (PhAc-Ala-Trp-NHPhenethyl) | 71 | 2.1 | inactive | inactive | – | – | –
8 | C[C@H](NC(=O)CCc1ccc(Cl)cc1)C(=O)N[C@@H](Cc1c[nH]c2ccccc12)C(=O)NCCc1ccccc1 | 30 | 6400 | inactive | inactive | – | – | –
9 | C[C@H](NC(=O)CC1NCCc2ccccc21)C(=O)N[C@@H](Cc1c[nH]c2ccccc12)C(=O)NCCc1ccccc1 (some centres undefined) | 69 | 310 | inactive | inactive | – | – | –
10 | C[C@H](NC(=O)Cc1ccc2c(c1)OCO2)C(=O)N[C@@H](Cc1c[nH]c2ccccc12)C(=O)NCCc1ccccc1 | 75 | 7.8 | inactive | inactive | – | – | –
11 | O=C(CC1NCCc2ccccc21)NNC(=O)NC(Cc1c[nH]c2ccccc12)C(=O)NCCc1ccccc1 (centres undefined) | 95 | 9.3 | inactive | inactive | – | – | –
12 | CSCC[C@H](NC(=O)[C@H](CC(C)C)NC(=O)[C@H](Cc1c[nH]cn1)NC(=O)CNC(=O)[C@@H](NC(=O)[C@H](C)NC(=O)[C@H](Cc1c[nH]c2ccccc12)NC(=O)[C@H](Cc1c[nH]cn1)NC(=O)[C@H](CC(N)=O)NC(=O)CNC(=O)[C@H](CCCN=C(N)N)NC(=O)[C@@H]1CCCN1C(=O)[C@H](Cc1ccc(O)cc1)NC(=O)[C@H](CCSC)NC(=O)[C@H](CCCCN)NC(=O)[C@@H](NC(=O)[C@H](CC(C)C)NC(=O)[C@@H](NC(=O)[C@@H](NC(=O)CNC(=O)CNC(=O)CNC(=O)[C@H](C)NC(=O)[C@@H]1CCCN1C(=O)[C@H](CC(C)C)NC(=O)[C@@H]1CCCN1C(=O)[C@@H](N)C(C)C)[C@@H](C)O)C(C)C)[C@@H](C)O)C(C)C)C(N)=O | – | 6400 | – | – | 3.2 | 0.034 | –
13 | C[C@H](NC(=O)Cc1cccnc1)C(=O)N[C@@H](Cc1c[nH]c2ccccc12)C(=O)NCCc1ccccc1 | 74 | – | inactive | inactive | – | – | –
14 | O=C(CN1CCC(Cc2ccccc2)CC1)NC(Cc1c[nH]c2ccccc12)C(=O)NCCc1ccccc1 (centres undefined) | 84 | 30 | inactive | inactive | – | – | –
15 | NC(=O)CC[C@H](NC(=O)Cc1ccccc1)C(=O)N[C@@H](Cc1c[nH]c2ccccc12)C(=O)NCCc1ccccc1 (PhAc-Gln-Trp-NHPhenethyl) | 38 | 1200 | – | – | 15 | 19.1 | –
16 | O=C(N/N=C/c1ccco1)NC(Cc1c[nH]c2ccccc12)C(=O)NCCc1ccccc1 (centres undefined) | 94 | 1.5 | inactive | inactive | – | – | –
17 | O=C(CNCCc1ccccc1)NC(Cc1c[nH]c2ccccc12)C(=O)NCCc1ccccc1 (centres undefined) | 92 | – | inactive | inactive | – | – | –
18 | C[C@H](NC(=O)Cc1cc2ccccc2[nH]1)C(=O)N[C@@H](Cc1c[nH]c2ccccc12)C(=O)NCCc1ccccc1 | 69 | 79 | inactive | inactive | – | – | –

Row | SMILES | Emax [1] | EC50 [2] [nM] | NA (Neuromedin-B receptor [3]) | NA [4] | EC50 (Neuromedin-B receptor [5]) [µM] | EC50 [6] [µM] | EC50 (Neuromedin-B receptor [7]) [nM]
19 | C[C@H](NCCc1ccccc1)C(=O)N[C@@H](Cc1c[nH]c2ccccc12)C(=O)NCCc1ccccc1 | 82 | – | inactive | inactive | – | – | –
20 | O=C(CN1CCN(Cc2ccccc2)CC1)NC(Cc1c[nH]c2ccccc12)C(=O)NCCc1ccccc1 (centres undefined) | 90 | 70 | inactive | inactive | – | – | –
21 | O=C(Cc1ccc(Cl)cc1)NNC(=O)NC(Cc1c[nH]c2ccccc12)C(=O)NCCc1ccccc1 (centres undefined) | 89 | – | inactive | inactive | – | – | –
22 | O=C(N/N=C/c1ccc(Cl)cc1)NC(Cc1c[nH]c2ccccc12)C(=O)NCCc1ccccc1 (centres undefined) | 78 | 2700 | inactive | inactive | – | – | –
23 | C[C@H](NC(=O)Cc1ccc(Cl)cc1)C(=O)N[C@@H](Cc1c[nH]c2ccccc12)C(=O)NCCc1ccccc1 | 75 | 140 | inactive | inactive | – | – | –
24 | O=C(N/N=C/c1ccc(-c2cccs2)cc1)NC(Cc1c[nH]c2ccccc12)C(=O)NCCc1ccccc1 (centres undefined) | 58 | 7900 | inactive | inactive | – | – | –
25 | O=C(NNCc1ccc(Cl)cc1)NC(Cc1c[nH]c2ccccc12)C(=O)NCCc1ccccc1 (centres undefined) | 83 | 6 | inactive | inactive | – | – | –
26 | CCCC[C@H](NC(=O)[C@H](Cc1ccccc1)NC(=O)[C@H](Cc1cnc[nH]1)NC(=O)CCNC(=O)[C@@H](NC(=O)[C@H](C)NC(=O)[C@H](Cc1c[nH]c2ccccc12)NC(=O)[C@H](CCC(N)=O)NC(=O)[C@H](N)Cc1ccc(O)cc1)C(C)C)C(N)=O (H-[dY]QWAV[βAla]HF[Nle]-NH2) | – | 151 | – | – | – | – | 310
27 | NC(=O)CC[C@H](NC(=O)[C@H](N)Cc1ccccc1)C(=O)N[C@@H](Cc1c[nH]c2ccccc12)C(=O)NCCc1ccccc1 | – | 710 | inactive | inactive | – | – | –
28 | O=C(CC1NCCc2ccccc21)NNC(=O)N[C@H](Cc1c[nH]c2ccccc12)C(=O)NCCc1ccccc1 (some centres undefined) | 91 | 19 | inactive | inactive | – | – | –
29 | O=C(NNCc1ccco1)NC(Cc1c[nH]c2ccccc12)C(=O)NCCc1ccccc1 (centres undefined) | 96 | 24 | inactive | inactive | – | – | –
30 | NC(=O)CC[C@H](NC(=O)Cc1cc2ccccc2[nH]1)C(=O)N[C@@H](Cc1c[nH]c2ccccc12)C(=O)NCCc1ccccc1 | 82 | – | inactive | inactive | – | – | –
31 | NC(=O)CC[C@H](NC(=O)CCc1ccc(Cl)cc1)C(=O)N[C@@H](Cc1c[nH]c2ccccc12)C(=O)NCCc1ccccc1 | 68 | 230 | inactive | inactive | – | – | –
32 | O=C(CNCc1cccnc1)NC(Cc1c[nH]c2ccccc12)C(=O)NCCc1ccccc1 (centres undefined) | 82 | – | inactive | inactive | – | – | –
33 | CSCC[C@H](NC(=O)[C@H](Cc1ccccc1)NC(=O)[C@H](Cc1cnc[nH]1)NC(=O)CNC(=O)[C@@H](NC(=O)[C@H](C)NC(=O)[C@H](Cc1c[nH]c2ccccc12)NC(=O)[C@H](CC(C)C)NC(=O)[C@H](CC(N)=O)NC(=O)CN)[C@@H](C)O)C(N)=O | – | 4500 | – | – | 0.12 | 0.041 | –
34 | O=C(CNCc1ccc(Cl)cc1)NC(Cc1c[nH]c2ccccc12)C(=O)NCCc1ccccc1 (centres undefined) | 81 | – | inactive | inactive | – | – | –
35 | O=C(Cc1ccccc1)NNC(=O)NC(Cc1c[nH]c2ccccc12)C(=O)NCCc1ccccc1 (centres undefined) | 86 | – | inactive | inactive | – | – | –
36 | O=C(NNCc1ccccc1)NC(Cc1c[nH]c2ccccc12)C(=O)NCCc1ccccc1 (centres undefined) | 81 | 15 | inactive | inactive | – | – | –
